Compounds with a hit are over-represented: about 1.1% of the library has one in this group of screens.
ERAP1 inh: ERAP1 (human) enzyme inhibition; Q9NZ08; recombinant ERAP1, Leu-AMC fluorescence, 60 min; inhibition, % at 10.7 µM; actives 0.15% (n = 340,000); AID 652197;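 active = mean replicate inhibition of at least 30%, or all replicates individually reaching that 30% level; inactive = mean below 30% and not every replicate reaching it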;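 also: 0% = neutral control wells and 100% = L-leucinethiol positive control wells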
ERp5 block: ERp5 (human) disulfide isomerase inhibition; ERp5 insulin aggregation, absorbance 650 nm, 90 min; inhibition, % at 9.99 µM; actives 0.05% (n = 350,000); AID 651711; Q15084;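 active = mean replicate inhibition above about 25%, with every replicate also reaching it, limit read from the data, passing the limit was not always enough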
PDI turbidity: inhibitors of human protein disulfide isomerase | P07237 | PDI insulin aggregation turbidity, A650, 90 min | inhibition, % at 10 µM | actives 0.052% (n = 350,000) | AID 588391;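 active = mean inhibition across replicates of 30% or more, whatever share of single replicates reach that level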
Target sequence (P07237 whole entry, looked up): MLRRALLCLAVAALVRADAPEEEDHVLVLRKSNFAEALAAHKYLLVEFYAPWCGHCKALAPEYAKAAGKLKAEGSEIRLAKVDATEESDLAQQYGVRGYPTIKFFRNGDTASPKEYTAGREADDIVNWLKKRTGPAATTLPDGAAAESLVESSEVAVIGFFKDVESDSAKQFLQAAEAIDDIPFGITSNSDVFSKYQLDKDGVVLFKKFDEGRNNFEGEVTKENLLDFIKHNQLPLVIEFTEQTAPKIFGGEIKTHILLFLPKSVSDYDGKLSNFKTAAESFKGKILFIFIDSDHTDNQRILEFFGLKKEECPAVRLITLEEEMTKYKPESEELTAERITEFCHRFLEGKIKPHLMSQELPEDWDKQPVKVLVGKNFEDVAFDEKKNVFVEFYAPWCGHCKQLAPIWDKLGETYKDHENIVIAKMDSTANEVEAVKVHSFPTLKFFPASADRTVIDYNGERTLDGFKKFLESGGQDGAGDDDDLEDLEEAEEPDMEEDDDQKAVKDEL
CAL PDZ FP-1: CAL PDZ (human) peptide binding inhibition; Q9HD26; purified CAL PDZ, TMR-peptide fluorescence polarization, 1 h; inhibition, % at 24.9 µM; actives 0.92% (n = 300,000);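 active = mean inhibition of at least 30% with at least half of replicates also reaching 30%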;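 also: 0% = DMSO neutral control and 100% = excess unlabeled competitor peptide PRC23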
Rin1-Abl PPI inh: inhibitors of human Rin1-Abl protein interaction; P00519+Q13671; TR-FRET Rin1/Abl binding, biochemical; inhibition, % at 7.35 µM; actives 0.4% (n = 360,000); AID 588664; in the data active = inhibition above about 5%, passing the limit was not always enough
CAL PDZ FP-2: blocks peptide binding to human CAL PDZ domain; AID 504414; purified CAL PDZ, TMR-peptide fluorescence polarization, 1 h; actives 0.02% (n = 330,000); Q9HD26; inhibition, % at 20 µM;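 active = highest replicate inhibition of at least 40%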;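 also: plate controls were DMSO neutral control wells for no effect and unlabeled competitor peptide control wells for full effect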
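Material: tagged CAL PDZ domain; buffer or medium: 25 mM sodium phosphate pH 7.4, 150 mM NaCl, TCEP, IgG, Thesit; compound dosing: single point, 20 µM; schedule: 1 h incubation at room temperature before polarization reading; measured by: FP readout, S and P plane fluorescence; read-out basis: percent inhibition from loss of millipolarization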
An asterisk follows results filed as active; · = no result given.

SMILES	ERAP1 inh	ERp5 block	PDI turbidity	CAL PDZ FP-1	Rin1-Abl PPI inh	CAL PDZ FP-2
CCCCN1C(=O)/C(=C/C=C2\Oc3ccccc3N2CC)SC1=S	-0.2	3.2	5.3	1.0	2.0	1.8
COC(=O)c1ccc(OCC(O)CN2CCc3cc(OC)c(OC)cc3C2c2ccccc2)cc1 (centres undefined)	-2.2	1.6	-5.0	75.8*	3.1	-0.4
C[C@@H]1CN([C@@H](C)CO)C(=O)c2cc(NC(=O)C3CC3)ccc2O[C@@H]1CN(C)Cc1ccccc1	-2.9	-1.7	·	·	·	·
CN1C(=O)c2cc(NC(=O)c3cccc(F)c3)ccc2OC[C@H]2O[C@@H](CC(=O)NC3CCC3)CC[C@@H]21	1.1	·	·	·	·	·
COc1cc(NS(=O)(=O)c2ccc(NC(=S)Nc3ccccc3)cc2)nc(OC)n1	2.9	7.7	3.1	-6.7	-1.1	110.8*
Nn1c(SCC(=O)Nc2cccc(S(N)(=O)=O)c2)nnc1C1CC1	-1.3	0.0	0.0	69.6*	-0.5	0.1
O=C(C[C@H]1C[C@H]2c3cc(NC(=O)Cc4ccncc4)ccc3O[C@H]2[C@@H](CO)O1)NCc1ccc2c(c1)OCO2	-1.4	10.0	·	·	·	·
C=C(C)CNC(=S)N/N=C/C1=CCC2CC1C2(C)C (centres undefined)	·	·	15.8	49.0*	1.0	-0.4
O=C1CCC(=O)N1c1nc2nc(-c3ccccc3)cc(-c3ccccc3)n2n1	·	·	33.3*	2.2	-0.4	-3.0
C[C@@H]1CN([C@H](C)CO)S(=O)(=O)c2ccc(C3=CCCC3)cc2O[C@H]1CN(C)S(=O)(=O)c1cn(C)cn1	-0.3	-0.6	·	·	·	·
CCc1cccc(NC(=O)Cn2c(=O)oc3cc(S(=O)(=O)N4CCOCC4)ccc32)c1	-0.9	3.1	-5.5	-2.2	6.2	0.7
CCC(=O)N[C@@H]1C=C[C@@H](CC(=O)NCC2CCCCC2)O[C@H]1CO	-0.5	-2.5	·	·	·	·
O=C(O)CSC(C(=O)Nc1ccc(Br)cc1)c1ccc(Cl)cc1 (centres undefined)	-1.6	4.7	-6.0	135.2*	-0.4	-1.2
Cc1noc(C)c1S(=O)(=O)Nc1ccc2c(c1)C(=O)N([C@@H](C)CO)C[C@H](C)[C@@H](CN(C)Cc1ccc(C(F)(F)F)cc1)OCCCC[C@@H](C)O2	0.3	0.6	·	·	·	·
OCCC1CN(Cc2ccc3nonc3c2)CCN1Cc1ccsc1 (centres undefined)	2.7	4.9	-6.4	3.8	-1.1	-0.5
C[C@H]1CN([C@@H](C)CO)C(=O)Cc2cc(NC(=O)Nc3cccc4ccccc34)ccc2O[C@H]1CN(C)C(=O)Nc1cccc2ccccc12	-0.2	25.8*	·	·	·	·
CCOC(=O)c1c(NC(=O)CSc2cccc[n+]2[O-])sc(C(=O)Nc2ccccc2)c1C	-2.4	-1.4	11.2	·	-1.2	0.2
CCN(C(=O)c1cc2c(=O)n3cccc(C)c3nc2n1CCCOC)C1CCCCC1	50.3*	2.3	1.5	-0.3	-0.8	-2.1
Cc1nn(Cc2ccc(Cl)c(Cl)c2)c(C)c1NC(=O)c1sc2ccccc2c1Cl	·	·	-5.5	34.6*	-3.0	·
Cc1ccc(C(=O)Nc2ncc(C)s2)o1	·	·	0.5	·	-6.3	-3.0
O=C(Cc1ccc(NC(=O)C2CCCN(C(=O)C3CC3)C2)cc1)Nc1cccc(C(=O)N2CCCCC2)c1 (centres undefined)	2.5	32.1*	-2.6	-1.1	2.4	-3.6
COC(=O)c1cc2ccsc2n1Cc1ccccc1F	0.1	-2.9	-11.7	-1.8	0.0	0.0
O=C(Cc1ccccc1)N1CC(=O)N2[C@H](C1)[C@@H](c1ccc(Br)cc1)[C@@H]2CO	0.8	-2.7	·	·	·	·
O=C(COC(=O)CNC(=O)c1ccccc1Cl)NC1CC1	0.8	-6.8	2.4	39.1*	-1.6	1.3
C[C@@H]1CN([C@@H](C)CO)C(=O)Cc2cc(NC(=O)CCN3CCOCC3)ccc2O[C@H]1CN(C)S(=O)(=O)c1ccc(Cl)cc1	-2.0	-2.8	·	·	·	·
Cc1nnc(SC(C)C#N)n1-c1ccccc1 (centres undefined)	·	-2.1	6.4	75.7*	2.3	0.5
O=C(NC(Cc1ccc(O)cc1)C(=O)N=Nc1c(O)[nH]c2ccccc12)c1ccccc1 (centres undefined)	-3.5	2.6	44.9*	-1.9	-1.4	-0.2
CCCC(=O)Nc1ccc2c(c1)C(=O)N(C)C[C@@H](OC)[C@@H](C)CN(C(C)=O)[C@@H](C)CO2	0.9	0.4	·	·	·	·
CCSc1ccccc1C(=O)NCCc1ccccc1	5.0	3.0	12.8	45.5*	-0.2	-0.4
